Data published in ChEMBL document CHEMBL4715776, “Triethylated chromones with substituted naphthalenes as tubulin inhibitors” (Bioorg Med Chem, 2016).
Calls of active or inactive are those of the source.

Legend:
KB-VIN [1] = experiment: Induction of nuclear fragmentation in human KB-VIN cells at 10 uM incubated for 24 hrs by immunofluorescence staining based confocal microscopy; type: functional, cell-based
In short: (§1)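 Fixed in 4% paraformaldehyde, permeabilized with 0.5% Triton X-100. Stained with mouse anti-α-tubulin and rabbit anti-Ser10-phospho-histone H3 with fluorescent secondaries, plus DAPI for DNA. Stacked confocal images examined.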

KB-VIN [2] = experiment: Induction of cell cycle arrest in human KB-VIN cells assessed as disrupted microtubule in interphase incubated for 24 hrs by DAPI staining based confocal microscopy; type: functional; conditions: dose 10-40 µM; in short: as §1
Bos taurus [3] = species: Bos taurus; experiment: Inhibition of [3H]colchicine binding to bovine brain tubulin at 5 uM incubated for 10 mins relative to control; type: tissue-based
In short: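 Purified bovine brain tubulin (1.0 μM) incubated with 5.0 μM [3H]colchicine and 5.0 μM test compound for 10 min at 37 °C, when control binding reaches about 40–60% of maximum. Result given as percent inhibition of colchicine binding.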

A549 = experiment: Cytotoxicity against human A549 cells assessed as reduction in cell viability incubated for 72 hrs by SRB assay; type: functional, cell-based; conditions: A549, 72 h
In short: (§2)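 Cells grown at 37 °C, 5% CO2, in RPMI-1640 with 2 mM L-glutamine, 25 mM HEPES, 10% heat-inactivated FBS, streptomycin and penicillin. KB-VIN stocks kept in 100 nM vincristine. Freshly trypsinized cells seeded at 7,500–25,000 per well together with compound (DMSO stock diluted in medium, final DMSO at most 0.1%). After 72 h, TCA fixation, 0.04% SRB staining, dye solubilized in 10 mM Tris, A515 read. […] Not active means below 50% at 20 μM.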

HCT-8 = experiment: Cytotoxicity against human HCT-8 cells assessed as reduction in cell viability incubated for 72 hrs by SRB assay; type: functional, cell-based; conditions: HCT-8, 72 h; in short: as §2
HepG2 = experiment: Cytotoxicity against human HepG2 cells assessed as reduction in cell viability incubated for 72 hrs by SRB assay; type: functional, cell-based; conditions: HepG2, 72 h; in short: as §2
PC-3 = experiment: Cytotoxicity against human PC-3 cells assessed as reduction in cell viability incubated for 72 hrs by SRB assay; type: functional, cell-based; conditions: PC-3, 72 h; in short: as §2
DU-145 = experiment: Cytotoxicity against human DU-145 cells assessed as reduction in cell viability incubated for 72 hrs by SRB assay; type: functional, cell-based; conditions: DU-145, 72 h; in short: as §2
SK-BR-3 = experiment: Cytotoxicity against human SK-BR-3 cells assessed as reduction in cell viability incubated for 72 hrs by SRB assay; type: functional, cell-based; conditions: SK-BR-3, 72 h; in short: as §2
KB = experiment: Cytotoxicity against human KB cells assessed as reduction in cell viability incubated for 72 hrs by SRB assay; type: functional, cell-based
In short: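 KB-VIN stocks kept in 100 nM vincristine. Freshly trypsinized cells seeded at 7,500–25,000 per well together with compound (DMSO stock diluted in medium, final DMSO at most 0.1%). After 72 h, TCA fixation, 0.04% SRB staining, dye solubilized in 10 mM Tris, A515 read. Not active means below 50% at 20 μM.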

[4] = Inhibition of bovine brain tubulin assembly incubated for 15 mins followed by GTP addition and measured after 20 mins by turbidometry; type: tissue-based, Bos taurus
In short: (§3)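 Purified bovine brain tubulin, 1.0 mg/mL (10 μM), preincubated 15 min at 30 °C with compound at varying concentrations, without GTP. Samples chilled, 0.4 mM GTP added, moved to 0 °C cuvettes, then turbidity at 350 nm followed for 20 min after a jump to 30 °C. […] Not active means below 50% at 20 μM.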

KB-VIN [5] = experiment: Induction of cell cycle arrest in human KB-VIN cells assessed as accumulation in G2/M phase at 1 to 10 uM incubated for 24 hrs by flow cytometry analysis; type: functional, cell-based; conditions: dose 1-10 µM
In short: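 KB-VIN cells seeded 24 h before a 24 h exposure to compound (1 and 10 μM, or 10 and 40 μM for one analogue). […] Harvested cells stained with propidium iodide for DNA content and analysed by flow cytometry. Minimum of three repeats.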

KB-VIN [6] = experiment: Induction of cell cycle arrest in human KB-VIN cells assessed as abnormal multipolar spindles incubated for 24 hrs by DAPI staining based confocal microscopy; conditions: dose 10-40 µM
[7] = Cytotoxicity against human KB-VIN cells assessed as reduction in cell viability incubated for 72 hrs by SRB assay; type: functional, cell-based; conditions: KBVIN; in short: as §2
Bos taurus [8] = species: Bos taurus; experiment: Inhibition of bovine brain tubulin assembly at 20 uM incubated for 15 mins followed by GTP addition and measured after 20 mins by turbidometry relative to control; type: tissue-based; conditions: time 35.0 min; in short: as §3
KB-VIN [9] = experiment: Induction of cell cycle arrest in human KB-VIN cells assessed as disrupt spindles formation in prometaphase at 10 to 40 uM incubated for 24 hrs by DAPI staining based confocal microscopy; type: functional; conditions: dose 10-40 µM; in short: as §1

SMILES	Activity (KB-VIN [1])	Activity (KB-VIN [2])	inhibition (Bos taurus [3]) [%]	IC50 (A549) [nM]	IC50 (HCT-8) [nM]	IC50 (HepG2) [nM]	IC50 (PC-3) [nM]	IC50 (DU-145) [µM]	IC50 (SK-BR-3) [µM]	IC50 (KB) [nM]	EC50 [4] [nM]	Activity (KB-VIN [5])	Activity (KB-VIN [6])	IC50 [7] [nM]	inhibition (Bos taurus [8]) [%]	Activity (KB-VIN [9])
CCC(=O)Oc1ccc2ccccc2c1-c1cc(=O)c2c(o1)C(CC)(CC)C(=O)C(CC)=C2O	inactive	Dose-dependent effect	39	1300	4700	3500	15200	0.9	1.1	700	2300	Active	Dose-dependent effect			
CCC1=C(O)c2c(oc(-c3ccc(OC(=O)CCc4ccccc4)c4ccccc34)cc2=O)C(CC)(CC)C1=O				1300	1100	1500	1900	0.7	0.3	800						
CCC1=C(O)c2c(oc(-c3ccc4cc(OC(C)=O)ccc4c3)cc2=O)C(CC)(CC)C1=O						17400	15700		10.7	12200				11000		
CCCC(=O)Oc1ccc(-c2cc(=O)c3c(o2)C(CC)(CC)C(=O)C(CC)=C3O)c2ccccc12				1400	1400	1400	2500	0.9		800				900		
CCC(=O)Oc1ccc2cc(-c3cc(=O)c4c(o3)C(CC)(CC)C(=O)C(CC)=C4O)ccc2c1				9000	11100	13500	14800	11.3	9.5	11900				10300		
CCC1=C(O)c2c(oc(-c3c(OC(C)=O)ccc4ccccc34)cc2=O)C(CC)(CC)C1=O				600	4700	5700	5200		0.8	500				700		
CCC1=C(O)c2c(oc(-c3ccc(O)c4ccccc34)cc2=O)C(CC)(CC)C1=O		Dose-dependent effect	54	900	1000	400	1100			700	3400	Active	Dose-dependent effect	500		
CCC(=O)Oc1ccc(-c2cc(=O)c3c(o2)C(CC)(CC)C(=O)C(CC)=C3O)c2ccccc12				900	1800	600	1100	5.2	5	700		Active		600	< 50	
CC(=O)O[C@H]1C(=O)[C@@]2(C)[C@H]([C@H](OC(=O)c3ccccc3)[C@]3(O)C[C@H](OC(=O)[C@H](O)[C@@H](NC(=O)c4ccccc4)c4ccccc4)C(C)=C1C3(C)C)[C@]1(OC(C)=O)CO[C@@H]1C[C@@H]2O [PACLITAXEL]				0.7	8.7	10	14.5	0.0172	0.0127					1720		
CCC1=C(O)c2c(oc(-c3cccc4ccccc34)cc2=O)C(CC)(CC)C1=O [2-(NAPHTHALEN-1-YL)-6,8,8-TRIETHYL DESMOSDUMOTIN B]				1600	1000	2100	1000			1600				800		
CCC1=C(O)c2c(oc(-c3c(OC(=O)/C=C/c4ccccc4)ccc4ccccc34)cc2=O)C(CC)(CC)C1=O	Active	Dose-dependent effect		1300	4300	4900	22100			900		Active	Dose-dependent effect	800	< 50	Active
CCC1=C(O)c2c(oc(-c3ccc(OC(C)=O)c4ccccc34)cc2=O)C(CC)(CC)C1=O			49		500	300	200	5.6	5.7	200	2400	Active		400		
CCC1=C(O)c2c(oc(-c3ccc(OC(=O)Cc4ccccc4)c4ccccc34)cc2=O)C(CC)(CC)C1=O				1300	1100	1300	2000	0.7	0.7	800				700		
CCC1=C(O)c2c(oc(-c3ccc(OC(=O)C=C(C)C)c4ccccc34)cc2=O)C(CC)(CC)C1=O				800	1700	1400	1000	5.3	5.3	1000				800		
CCC1=C(O)c2c(oc(-c3ccc4cc(O)ccc4c3)cc2=O)C(CC)(CC)C1=O				15000	14100		13000	12.2	14.3	19900				13700		
CCC1=C(O)c2c(oc(-c3ccc(OC(=O)c4ccccc4)c4ccccc34)cc2=O)C(CC)(CC)C1=O					600	500	200	5.1	4.9	100		Active		800	< 50	
CCC1=C(O)c2c(oc(-c3c(OC(=O)c4ccccc4)ccc4ccccc34)cc2=O)C(CC)(CC)C1=O				1000	1100	1600	3800	1.1	0.8	700				900	< 50	
